Bioassay records: PubChem, The Scripps Research Institute Molecular Screening Center
M5 PAM: human M5 muscarinic receptor positive allosteric modulators, primary screen, CHO-K1 cells, Fluo-8 calcium fluorescence; activation, % at 3 µM; 360,000 tested, 0.3% active; Muscarinic acetylcholine receptor M5 (Homo sapiens), P08912; CHO-K1 hM5, ACh EC20 PAM; 0% = ACh EC20, 100% = ACh EC100; AID 624038, 2012;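 active = activation above the run cutoff, the mean activation of all test compounds plus 3 SD, cut at about 18% in these data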
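System – CHO-K1 hM5 cells · Compound – 3 µM, single dose · Incubation – compound preincubation 140 s before EC20 acetylcholine addition · Technique – Fluo-8 calcium fluorescence · Measure – Max/basal fluorescence ratio as % of EC20–EC100 ACh window · Benchmarks – low control EC20 acetylcholine (0%), high control EC100 acetylcholine (100%) · Replication – singlicate, one well per test compound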
M4 ag: human M4 muscarinic receptor agonists, primary screen, CHO-K1 cells, Fluo-8 calcium fluorescence; AID 624127, 2012; CHO-K1 hM4/Gqi5; vehicle 0%, full acetylcholine response 100%; Muscarinic acetylcholine receptor M4 (Homo sapiens), P08173; activation, % at 3 µM; 360,000 tested, 0.14% active;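 active = activation above the run mean over all test wells plus 3 SD, cut at about 32% in these data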;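 also: peak over basal fluorescence ratio per well then scaled between controls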
Target sequence (P08173 whole entry, looked up): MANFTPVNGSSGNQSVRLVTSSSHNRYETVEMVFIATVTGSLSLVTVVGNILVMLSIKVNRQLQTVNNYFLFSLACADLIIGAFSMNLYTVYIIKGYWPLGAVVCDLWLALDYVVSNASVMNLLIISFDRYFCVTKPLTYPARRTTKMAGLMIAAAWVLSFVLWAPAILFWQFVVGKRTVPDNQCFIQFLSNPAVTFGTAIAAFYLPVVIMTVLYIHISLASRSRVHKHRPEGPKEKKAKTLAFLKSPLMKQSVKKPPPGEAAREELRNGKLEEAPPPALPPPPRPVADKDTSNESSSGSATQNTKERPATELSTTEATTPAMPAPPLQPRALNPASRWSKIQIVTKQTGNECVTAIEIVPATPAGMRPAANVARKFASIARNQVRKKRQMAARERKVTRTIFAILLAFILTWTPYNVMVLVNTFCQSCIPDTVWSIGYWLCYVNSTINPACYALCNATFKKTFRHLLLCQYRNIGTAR
CHRM5 agonist: human M5 muscarinic receptor agonists, primary screen, CHO-K1 cells, Fluo-8 calcium fluorescence. CHO-K1 hM5 cells; 0% DMSO wells, 100% maximal acetylcholine response. AID 624037, 2012. Muscarinic acetylcholine receptor M5 (Homo sapiens), P08912. 360,000 tested, 0.19% active. activation, % at 3 µM;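 active = activation above the run's mean over test compounds plus 3 SD, cut at about 23% in these data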;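 also: signal is peak over basal fluorescence ratio across the kinetic read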
M5 antag: human M5 muscarinic receptor antagonists, primary screen, CHO cells, Fluo-8 calcium fluorescence; 360,000 tested, 0.59% active; CHO-hM5 cells, ACh EC80; inhibition, % at 3 µM; AID 624040, 2012;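 active = inhibition above a per-plate cutoff, the mean of that plate's test compounds plus 3 SD, cut at about 27% in these data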
CHRM4 antagonist: human M4 muscarinic receptor antagonists, primary screen, CHO cells, Fluo-8 calcium fluorescence; Muscarinic acetylcholine receptor M4 (Homo sapiens), P08173; CHO-hM4 cells, ACh EC80; inhibition, % at 3 µM; 360,000 tested, 0.73% active; AID 624125, 2012;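 active = inhibition above its plate's cutoff, the mean inhibition of sample wells plus 3 SD, cut at about 27% in these data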
CHRM4 PAM: human M4 muscarinic receptor positive allosteric modulators, primary screen, CHO-K1 cells, Fluo-8 calcium fluorescence | activation, % at 3 µM | Muscarinic acetylcholine receptor M4 (Homo sapiens), P08173 | 360,000 tested, 0.4% active | CHO-K1 hM4/Gqi5, ACh EC20; 0% = ACh EC20, 100% = maximal ACh;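 active = activation above its plate's cutoff, the mean activation of sample wells plus 3 SD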
A number is an active result; – = inactive. This is a sample that favours compounds with a hit; in the whole collection about 1.9% have one here.

SMILES	M5 PAM	M4 ag	CHRM5 agonist	M5 antag	CHRM4 antagonist	CHRM4 PAM
O=C(Nc1ccc(N2CCOCC2)c(S(=O)(=O)Nc2ccccc2Cl)c1)c1ccccc1	–	–	–	–	–	–
O=C1c2cccc3c(N4CCCCC4)ccc(c23)C(=O)N1c1cccc(O)c1	–	41	141	37	36	–
COc1cccc(N2CCN(CC(=O)Nc3ccccc3C(=O)NCCc3ccccc3)CC2)c1	–	–	–	28	–	–
CCOC(=O)c1cnc2c(C)cccc2c1NCCCN1CCOCC1	–	–	–	–	–	20
COc1cccc(COC(=O)CSCC(=O)Nc2ccc(C)cc2)c1OC	–	–	–	–	–	–
CC(C)Cn1c(N)c(C(=O)COC(=O)CCc2nc3ccccc3c(=O)[nH]2)c(=O)n(C)c1=O	–	–	–	–	–	–
CCOC(=O)c1c(N/C=C(\C#N)c2nc(-c3ccc(OC(C)=O)cc3)cs2)sc2c1CCC2	23	–	–	–	–	–
CC(=O)Nc1ccc(Nc2ccccc2)cc1	–	–	–	–	–	–
CCOC(=O)C1=CC[C@H]2c3c(c4ccccc4n3C)C(=O)C1N2C(=O)OC(C)(C)C	–	–	–	–	–	–
O=C(O)c1ccc(O)cc1O	–	–	–	–	–	–
CSCc1nnc(NC(=O)c2ccc(S(=O)(=O)N(C)C)cc2)o1	19	–	–	–	–	–
Cc1cc(/C=C(\C#N)C(=O)NC2CCCCCC2)c(C)n1C	–	–	–	–	–	23
Cc1ccn2c(Nc3ccc4c(c3)OCO4)c(-c3ccc(O)cc3)nc2c1	–	–	–	–	–	–
C=CCn1cccc(C(=O)Nc2ccc(F)cc2)c1=O	–	–	–	–	–	–
CC(C)C(NS(=O)(=O)c1cccc(C(F)(F)F)c1)C(=O)NCc1cccs1 (stereo unspecified)	–	–	–	–	–	–
O=C(Cc1ccc(-c2ccccc2)cc1)NCCN1CCOCC1	–	–	–	–	–	19
C=CCNC(=S)Nc1cc(Cl)ccc1OC	–	–	–	–	–	–
CC(C)(C)c1ccc(-n2ncc3c2CCCC3NC(=O)C2(C(N)=O)CC2)cc1 (stereo unspecified)	–	–	–	27.9	–	–
Cc1cccc(COc2ccc(/C=N/NC(=O)c3nnn(-c4nonc4N)c3COc3ccc(F)cc3)cc2)c1	–	–	–	–	–	–
COc1cccc(S(=O)(=O)N(C)C[C@H]2OCc3cn(nn3)CCCC(=O)N([C@@H](C)CO)C[C@@H]2C)c1	–	–	–	–	–	–
O=C(CN1C(=O)c2ccccc2S1(=O)=O)c1ccc2c(c1)OCCO2	21	–	–	–	–	–
COc1cccc(OC)c1C(=O)Nc1ccccc1C(=O)N1CCOCC1	–	–	–	33	–	–
Cc1cccc(C(=O)N2CC(=O)Nc3ccc(F)cc3C2c2ccc(F)cc2)c1 (stereo unspecified)	–	–	–	–	–	–
O=C(NCCCN1CCCC1)c1ccc2c(c1)N(Cc1ccc(F)cc1)C(=O)c1ccccc1S2=O (stereo unspecified)	–	–	–	–	–	–
O=C(CCNC(=O)c1ccc([N+](=O)[O-])cc1)Nc1nc2ccccc2[nH]1	–	–	–	–	–	–
SMILES	M5 PAM	M4 ag	CHRM5 agonist	M5 antag	CHRM4 antagonist	CHRM4 PAM
CN(C)c1ccc(CNC(=O)C2(C)Cc3c(-c4cccc(C(F)(F)F)c4)ccnc3O2)cc1 (stereo unspecified)	–	–	–	–	–	–
O=C(O)c1ccc(S(=O)(=O)c2ccc([N+](=O)[O-])cc2[N+](=O)[O-])cc1	–	–	–	–	–	–
CCOC(=O)C(=N/O)/C(C)=N/NC(=O)C(=O)Nc1ccc(Cl)cc1	–	–	–	27	–	–
COc1ccc(OC)c(C2CC(=O)N3CN(c4ccccc4F)CSC3=C2C#N)c1 (stereo unspecified)	22.1	–	–	–	–	–
CCOC(=O)C1CCCN(C(=O)c2ccc(F)c(C)c2)CC1 (stereo unspecified)	–	–	–	–	–	–
O=C(Nc1ccc(F)cc1)C(c1ccncc1)N1CCN(C(=O)c2ccco2)CC1 (stereo unspecified)	20	–	–	–	–	–
O=C(C[C@@H]1C/C=C/CC[C@@H](Cc2ccc(F)cc2)C(=O)O[C@@H](c2ccccc2)CNC1=O)NCCO	–	–	–	31	–	–
Cc1ccc(NC(=S)NCCc2ccccc2)c(C)c1	–	–	–	–	–	–
CC(=O)/C=C1\SC(CC(=O)O)C(=O)N1c1ccccc1 (stereo unspecified)	–	–	–	–	–	21.6
CC(Cc1ccccn1)NC(=O)c1ccc(OC2CCN(Cc3ccccn3)CC2)cc1 (stereo unspecified)	–	–	–	–	–	18.0
Cc1ccc(S(=O)(=O)N2CCCC2)cc1C(=O)NC1CCCCC1	–	–	–	–	–	–
CC(C(=O)Nc1ccccc1C#N)N1C(=O)NC2(CCCCCC2)C1=O (stereo unspecified)	–	–	–	–	–	–
CCOc1ccc(NC(=O)C(=O)NCCN2CCN(S(=O)(=O)c3ccc(C)cc3)CC2)cc1	–	–	–	–	–	–
COC(=O)N/N=C(\C)c1ccc(-n2ccnc2)cc1	–	–	–	–	–	–
CN(CC(=O)Nc1ccc(N2CCOCC2)cc1)CC(=O)Nc1cccc(C#N)c1	–	–	–	–	–	22.8
CCCn1cnnc1CNC(=O)C1CCC(=O)N(CCCc2ccccc2)C1 (stereo unspecified)	–	–	–	–	–	–
COc1cc(/C=C2\SC(=Nc3ccc(Cl)c(C(=O)O)c3)NC2=O)c(Br)c(Br)c1O	–	50.9	190.3	42.6	–	–
O=C1CC(c2ccc(F)cc2)Sc2ccccc2N1 (stereo unspecified)	–	–	–	–	–	–
COc1ccc(C(=O)NCCN2CCOCC2)cc1[N+](=O)[O-]	–	–	–	–	–	–
COC(=O)c1[nH]c2ccc(F)cc2c1NS(=O)(=O)c1ccc(F)c(C)c1	–	–	–	–	40	–
